Measured values reported in PMC9444296 (Investigative Radiology, 2022).
“Also recorded” adds a separate entry of the source. Like-named read-outs stand apart in the source and are kept apart here.

Tests used:
[1] = Metabolic stability in human hepatocytes; format: in vitro ADME; settings: 2 hours of incubation, LC-MS/MS
[2] = Biodistribution in SD rats; format: in vivo, rat; settings: for AUC(0–48h) / AUCINF / Cmax / Gd concentration in the brain: SD rat; for AUC(0–48h) / AUCINF / Cmax: 0.1 mmol/kg single IV, Gd by ICP-MS; for Gd concentration in the brain: 0.1 mmol/kg IV, ICP-MS (LLOQ 0.1 μg/g)
Summary of the method: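 Rats, 30 in total (3/sex/group), received a single IV injection of 0.1 mmol/kg. Blood and tissues were taken predose and at 10 and 30 min and 2, 6 and 48 h. Gd was measured by ICP-MS, and parameters came from noncompartmental analysis.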

SD rats = test: Single and repeated dose toxicity and toxicokinetics in SD rats; format: in vivo, rat; settings: for NOAEL: SD rats; for accumulation ratio AUC0–24h (D14)/AUC0–24h (D1) of Gd: 14 days
Summary of the method: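 GLP study in SD rats aged 6–7 weeks (M 200–246 g, F 175–224 g). […] Clinical observation, organ weights and macro/microscopic histopathology were done. Plasma exposure (AUC0–24h, C0) was taken on D1 and D14, with accumulation ratio AUC0–24h(D14)/AUC0–24h(D1) of Gd.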

MDR1 = MDR1 (Homo sapiens, UniProt P08183); test: MDR1 inhibition, membrane vesicles; format: in vitro ADME; settings: 1, 5, 10, 50, and 100 μM
Chain of MDR1 (P08183 whole entry): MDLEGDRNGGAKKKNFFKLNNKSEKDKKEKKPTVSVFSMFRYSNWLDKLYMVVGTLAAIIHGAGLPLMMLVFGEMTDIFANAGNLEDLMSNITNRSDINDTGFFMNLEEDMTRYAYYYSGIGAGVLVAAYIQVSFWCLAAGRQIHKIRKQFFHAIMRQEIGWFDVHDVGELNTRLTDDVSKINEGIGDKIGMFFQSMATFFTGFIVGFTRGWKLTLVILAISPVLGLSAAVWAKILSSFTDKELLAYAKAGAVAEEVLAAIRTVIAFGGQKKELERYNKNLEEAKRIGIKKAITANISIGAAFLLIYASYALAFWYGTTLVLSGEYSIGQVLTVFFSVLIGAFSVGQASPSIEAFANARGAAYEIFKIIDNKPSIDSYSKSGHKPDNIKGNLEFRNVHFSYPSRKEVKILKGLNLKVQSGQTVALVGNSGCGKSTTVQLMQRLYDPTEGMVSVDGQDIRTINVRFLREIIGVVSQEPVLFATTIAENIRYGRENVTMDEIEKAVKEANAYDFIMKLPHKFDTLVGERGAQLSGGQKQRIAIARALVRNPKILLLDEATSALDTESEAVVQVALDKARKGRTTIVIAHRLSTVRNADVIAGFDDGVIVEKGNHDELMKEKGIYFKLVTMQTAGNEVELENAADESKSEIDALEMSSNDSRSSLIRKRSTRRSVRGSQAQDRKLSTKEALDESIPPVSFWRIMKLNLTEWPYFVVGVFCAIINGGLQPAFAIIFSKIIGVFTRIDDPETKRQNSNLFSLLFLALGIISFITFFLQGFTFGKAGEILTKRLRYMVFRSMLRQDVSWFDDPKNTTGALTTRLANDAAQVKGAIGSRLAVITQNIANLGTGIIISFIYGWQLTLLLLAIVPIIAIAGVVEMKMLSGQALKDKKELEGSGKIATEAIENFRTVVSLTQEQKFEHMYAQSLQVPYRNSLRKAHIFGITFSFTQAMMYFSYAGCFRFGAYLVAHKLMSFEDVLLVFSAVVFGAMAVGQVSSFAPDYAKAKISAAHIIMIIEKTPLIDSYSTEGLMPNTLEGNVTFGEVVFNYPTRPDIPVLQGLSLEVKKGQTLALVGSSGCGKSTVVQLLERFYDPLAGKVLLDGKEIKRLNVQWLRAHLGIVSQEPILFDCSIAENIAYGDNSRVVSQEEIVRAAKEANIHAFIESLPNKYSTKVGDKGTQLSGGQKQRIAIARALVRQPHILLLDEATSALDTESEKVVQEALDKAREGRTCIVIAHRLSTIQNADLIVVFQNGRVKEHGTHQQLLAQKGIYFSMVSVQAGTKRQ

MATE1 = MATE1 (Homo sapiens, UniProt Q96FL8); test: MATE1 inhibition, HEK293 cells; format: in vitro ADME; settings: 1, 5, 10, 50, and 100 μM
Chain of MATE1 (Q96FL8 whole entry): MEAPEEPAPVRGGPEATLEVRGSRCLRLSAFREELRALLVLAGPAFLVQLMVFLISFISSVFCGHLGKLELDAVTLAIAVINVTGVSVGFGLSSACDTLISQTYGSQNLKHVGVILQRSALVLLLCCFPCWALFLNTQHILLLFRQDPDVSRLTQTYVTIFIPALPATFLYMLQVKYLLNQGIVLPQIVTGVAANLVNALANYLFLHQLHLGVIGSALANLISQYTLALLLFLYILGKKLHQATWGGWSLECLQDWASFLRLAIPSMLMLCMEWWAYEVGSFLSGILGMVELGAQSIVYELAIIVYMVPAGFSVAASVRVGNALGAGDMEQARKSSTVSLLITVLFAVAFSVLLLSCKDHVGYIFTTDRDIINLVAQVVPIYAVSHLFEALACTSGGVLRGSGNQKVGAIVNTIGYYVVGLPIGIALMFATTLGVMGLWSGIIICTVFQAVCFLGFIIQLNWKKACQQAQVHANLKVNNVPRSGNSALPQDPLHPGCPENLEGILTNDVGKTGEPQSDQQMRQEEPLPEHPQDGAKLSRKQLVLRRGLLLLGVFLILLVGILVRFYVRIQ

MATE2K = MATE2K (Homo sapiens, UniProt Q86VL8); test: MATE2K inhibition, HEK293 cells; format: in vitro ADME; settings: 1, 5, 10, 50, and 100 μM
Chain of MATE2K (Q86VL8 1-566 isoform Q86VL8-3): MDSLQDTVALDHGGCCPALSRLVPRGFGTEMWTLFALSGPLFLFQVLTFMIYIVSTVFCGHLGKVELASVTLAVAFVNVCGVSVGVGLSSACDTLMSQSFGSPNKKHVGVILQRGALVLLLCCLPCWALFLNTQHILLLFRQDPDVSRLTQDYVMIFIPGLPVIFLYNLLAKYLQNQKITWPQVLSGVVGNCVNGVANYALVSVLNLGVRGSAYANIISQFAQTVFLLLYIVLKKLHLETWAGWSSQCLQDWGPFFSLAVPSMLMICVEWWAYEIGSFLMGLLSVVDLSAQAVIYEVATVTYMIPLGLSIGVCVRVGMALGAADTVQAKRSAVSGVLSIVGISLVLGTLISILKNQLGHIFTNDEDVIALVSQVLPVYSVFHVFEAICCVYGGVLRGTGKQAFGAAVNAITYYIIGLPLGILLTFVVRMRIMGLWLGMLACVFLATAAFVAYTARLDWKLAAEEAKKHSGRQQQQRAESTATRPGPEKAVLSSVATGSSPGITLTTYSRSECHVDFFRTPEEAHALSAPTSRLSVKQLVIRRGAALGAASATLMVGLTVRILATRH

Gd = format: physicochemical; settings: HPLC-UV
Summary of the method: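 Test compound at 0.25 mM (final) was incubated with 0.25 mM DOTA, DTPA, HP-DO3A or EDTA, or with 0.50 mM ZnCl₂. Buffers were 0.05 M acetate pH 5 or 0.05 M Tris pH 7.4, at room temperature (25°C) or 37.5°C, for up to 30 days. Intact compound remaining was measured by HPLC-UV (C18; 0.08% TFA acetonitrile/water).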

CYP3A4 = settings: human primary hepatocytes, 1, 10, and 100 μM
[3] = Metabolic stability in cynomolgus monkey hepatocytes; format: in vitro ADME; settings: 2 hours of incubation, LC-MS/MS
hERG = hERG (Homo sapiens, UniProt Q12809); settings: HEK293, whole-cell patch clamp
Chain of hERG (Q12809 whole entry): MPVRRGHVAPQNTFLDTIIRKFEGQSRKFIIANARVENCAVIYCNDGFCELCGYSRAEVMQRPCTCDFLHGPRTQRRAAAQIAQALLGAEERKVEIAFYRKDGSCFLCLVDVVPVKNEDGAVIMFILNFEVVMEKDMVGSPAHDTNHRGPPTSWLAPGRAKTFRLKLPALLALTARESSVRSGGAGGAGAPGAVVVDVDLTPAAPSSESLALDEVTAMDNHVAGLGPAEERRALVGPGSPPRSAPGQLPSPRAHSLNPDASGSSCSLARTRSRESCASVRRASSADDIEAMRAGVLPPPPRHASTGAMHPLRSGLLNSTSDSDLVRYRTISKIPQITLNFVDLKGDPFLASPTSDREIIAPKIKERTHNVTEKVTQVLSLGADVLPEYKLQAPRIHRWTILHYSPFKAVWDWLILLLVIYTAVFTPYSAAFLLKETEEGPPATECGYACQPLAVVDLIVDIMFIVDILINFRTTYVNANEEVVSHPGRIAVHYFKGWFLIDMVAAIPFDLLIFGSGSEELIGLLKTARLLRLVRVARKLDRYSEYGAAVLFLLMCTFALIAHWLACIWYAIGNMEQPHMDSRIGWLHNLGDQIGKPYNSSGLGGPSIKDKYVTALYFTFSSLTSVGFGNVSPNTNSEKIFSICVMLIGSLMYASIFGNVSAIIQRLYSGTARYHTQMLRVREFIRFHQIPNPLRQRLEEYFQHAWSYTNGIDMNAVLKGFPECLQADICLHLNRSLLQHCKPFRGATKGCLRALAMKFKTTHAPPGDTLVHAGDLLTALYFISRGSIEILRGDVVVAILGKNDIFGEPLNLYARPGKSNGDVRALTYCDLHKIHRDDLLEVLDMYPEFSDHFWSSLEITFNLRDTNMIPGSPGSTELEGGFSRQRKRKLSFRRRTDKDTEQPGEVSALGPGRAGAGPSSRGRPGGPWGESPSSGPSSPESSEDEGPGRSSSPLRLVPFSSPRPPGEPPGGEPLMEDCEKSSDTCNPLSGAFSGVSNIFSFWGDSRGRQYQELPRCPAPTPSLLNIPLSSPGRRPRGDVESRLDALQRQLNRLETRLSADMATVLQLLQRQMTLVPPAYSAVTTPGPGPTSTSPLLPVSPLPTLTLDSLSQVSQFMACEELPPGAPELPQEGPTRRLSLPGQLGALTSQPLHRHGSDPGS

OPRD1 = OPRD1 (Homo sapiens, UniProt P41143); test: SAFETYscan E/IC50 assay, OPRD1; format: biochemical; settings: concentration range 0.005 to 100 μM
Chain of OPRD1 (P41143 whole entry, the tested form may be a part): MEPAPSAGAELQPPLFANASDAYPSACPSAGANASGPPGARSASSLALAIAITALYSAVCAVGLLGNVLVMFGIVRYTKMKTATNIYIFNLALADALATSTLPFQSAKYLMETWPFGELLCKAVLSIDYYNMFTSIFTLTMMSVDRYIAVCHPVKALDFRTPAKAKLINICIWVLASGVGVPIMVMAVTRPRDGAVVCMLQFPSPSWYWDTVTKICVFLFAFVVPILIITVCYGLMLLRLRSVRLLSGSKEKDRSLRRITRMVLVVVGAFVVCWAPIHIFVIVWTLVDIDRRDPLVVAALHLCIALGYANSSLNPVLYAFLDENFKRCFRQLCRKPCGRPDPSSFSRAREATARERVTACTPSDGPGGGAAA
Summary of the method: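 Contract-laboratory in vitro panel of 78 targets, run in agonist and/or antagonist modes under provider SOPs over 0.005 to 100 μM. Panel formats included enzyme fragment complementation, FLIPR-based cellular assays, kinase binding and enzymatic assays.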

OAT3 = OAT3 (Homo sapiens, UniProt Q8TCC7); test: OAT3 inhibition, HEK293 cells; format: in vitro ADME; settings: 1, 5, 10, 50, and 100 μM
Chain of OAT3 (Q8TCC7 whole entry): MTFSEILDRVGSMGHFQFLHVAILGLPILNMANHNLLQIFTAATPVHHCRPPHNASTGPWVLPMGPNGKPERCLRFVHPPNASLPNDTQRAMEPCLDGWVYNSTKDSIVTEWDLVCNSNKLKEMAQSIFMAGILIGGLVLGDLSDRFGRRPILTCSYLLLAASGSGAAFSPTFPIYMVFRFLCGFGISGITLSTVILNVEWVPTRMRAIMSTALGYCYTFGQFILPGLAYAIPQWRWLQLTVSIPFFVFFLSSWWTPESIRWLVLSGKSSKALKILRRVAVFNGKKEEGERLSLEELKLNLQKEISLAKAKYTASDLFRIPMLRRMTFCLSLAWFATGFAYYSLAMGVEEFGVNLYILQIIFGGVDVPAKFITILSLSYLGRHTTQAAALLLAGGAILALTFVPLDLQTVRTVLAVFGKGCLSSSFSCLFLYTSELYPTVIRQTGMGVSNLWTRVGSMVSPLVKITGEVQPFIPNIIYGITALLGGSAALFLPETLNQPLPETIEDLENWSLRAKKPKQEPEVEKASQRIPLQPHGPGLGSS

CYP2B6 = settings: human primary hepatocytes, 1, 10, and 100 μM
[4] = test system: LNCaP human prostate tumors; test: Contrast-enhanced MRI of LNCaP prostate tumor xenografts in rats; format: in vivo, rat; settings: 3 T, n = 3
Summary of the method: (§1)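 Male rats carried subcutaneous flank xenografts of 4 × 10⁶ PC3 or 8 × 10⁶ LNCaP cells in Matrigel-PBS (1:1) and were imaged once tumours exceeded 100 mm³. Scans used 1 mm slices, 2 averages and a 128 × 128 matrix. The same tumour-bearing rats were reused across agents and doses, with a clinical Gd agent at 0.1 mmol Gd/kg as comparator.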

[5] = test system: PC3 human prostate cancer xenografts; test: Contrast-enhanced MRI of PC3 prostate tumor xenografts in rats; format: in vivo, rat; settings: PC3 tumors in rats, 3 T, n = 6
Summary of the method: as §1

[6] = Metabolic stability in beagle dog hepatocytes; format: in vitro ADME; settings: 2 hours of incubation, LC-MS/MS

With ZD2-N3-Gd(HP-DO3A) [MT218] the “remaining MT218” value [1] was 61.1%, the “AUC(0–48h)” value ([2]; Brain) was 0.86 µg·h/g and the AUCINF ([2]; Brain) was 0.87 µg·h/g. For the same substance, the Cmax ([2]; Brain) was 1.10 µg/g, the “AUC(0–48h)” value ([2]; Fat) was 3.18 µg·h/g and the AUCINF ([2]; Fat) was 3.23 µg·h/g. For the same substance, the Cmax ([2]; Fat) was 4.07 µg/g, the “AUC(0–48h)” value ([2]; Gonads) was 11.78 µg·h/g and the AUCINF ([2]; Gonads) was 17.48 µg·h/g. The Cmax ([2]; Gonads) was 7.22 µg/g, the “AUC(0–48h)” value ([2]; Heart) was 7.15 µg·h/g and the AUCINF ([2]; Heart) was 7.56 µg·h/g. For the same substance, the Cmax ([2]; Heart) was 7.54 µg/g, the “AUC(0–48h)” value ([2]; Kidney) was 481.54 µg·h/g and the AUCINF ([2]; Kidney) was 2936.07 µg·h/g. The Cmax ([2]; Kidney) was 74.89 µg/g, the “AUC(0–48h)” value ([2]; Liver) was 17.22 µg·h/g and the AUCINF ([2]; Liver) was 27.86 µg·h/g. The Cmax ([2]; Liver) was 4.73 µg/g, the “AUC(0–48h)” value ([2]; Lung) was 17.81 µg·h/g and the AUCINF ([2]; Lung) was 19.50 µg·h/g. The Cmax ([2]; Lung) was 14.28 µg/g, the “AUC(0–48h)” value ([2]; Lymph nodes) was 27.63 µg·h/g and the AUCINF ([2]; Lymph nodes) was 51.39 µg·h/g. The Cmax ([2]; Lymph nodes) was 12.53 µg/g, the “AUC(0–48h)” value ([2]; Muscle) was 4.27 µg·h/g and the AUCINF ([2]; Muscle) was 4.29 µg·h/g. For the same substance, the Cmax ([2]; Muscle) was 5.51 µg/g, the “AUC(0–48h)” value ([2]; Plasma) was 34060 ng·h/mL and the AUCINF ([2]; Plasma) was 34180 ng·h/mL. The Cmax ([2]; Plasma) was 44960 ng/mL, the “AUC(0–48h)” value ([2]; Prostate) was 12.05 µg·h/g and the AUCINF ([2]; Prostate) was 13.12 µg·h/g. The Cmax ([2]; Prostate) was 6.05 µg/g, the “Gd concentration in the brain” value ([2]; 2 hours post-injection) was “reached LLOQ” and the “Gd concentration in the brain” value ([2]; 6 hours post-injection) was “No detectable Gd deposition; also recorded: undetectable”. For the same substance, the “AUC(0–48h)” value ([2]; Skeleton) was 11.83 µg·h/g, the AUCINF ([2]; Skeleton) was 12.16 µg·h/g and the Cmax ([2]; Skeleton) was 4.58 µg/g. For the same substance, the “AUC(0–48h)” value ([2]; Skin) was 28.54 µg·h/g, the AUCINF ([2]; Skin) was 30.96 µg·h/g and the Cmax ([2]; Skin) was 17.21 µg/g. For the same substance, the “AUC(0–48h)” value ([2]; Small intestine) was 13.99 µg·h/g, the AUCINF ([2]; Small intestine) was 19.76 µg·h/g and the Cmax ([2]; Small intestine) was 6.44 µg/g. The “AUC(0–48h)” value ([2]; Spleen) was 15.18 µg·h/g, the AUCINF ([2]; Spleen) was 35.21 µg·h/g and the Cmax ([2]; Spleen) was 4.14 µg/g. For the same substance, the “AUC(0–48h)” value ([2]; Stomach) was 12.99 µg·h/g, the AUCINF ([2]; Stomach) was 15.13 µg·h/g and the Cmax ([2]; Stomach) was 10.87 µg/g. For the same substance, the “Gd concentration in the tested tissues besides the kidneys” value ([2]; rats, biodistribution study, level to which it decreased, time not given) was at most 1.0 µg/g, the NOAEL (SD rats; repeated daily IV dose for 14 days) was 0.46 mmol/kg/day and the NOAEL (SD rats; single IV dose) was 1.39 mmol/kg. The “accumulation ratio AUC0–24h (D14)/AUC0–24h (D1) of Gd” value (“accumulation ratio AUC0–24h” below) (SD rats; female rats, high dose 1.39 mmol/kg/d IV) was 1.22, the “accumulation ratio AUC0–24h” value (SD rats; female rats, low dose 0.15 mmol/kg/d IV) was 1.41 and the “accumulation ratio AUC0–24h” value (SD rats; female rats, medium dose 0.46 mmol/kg/d IV) was 1.61. For the same substance, the “accumulation ratio AUC0–24h” value (SD rats; male rats, high dose 1.39 mmol/kg/d IV) was 1.31, the “accumulation ratio AUC0–24h” value (SD rats; male rats, low dose 0.15 mmol/kg/d IV) was 1.52 and the “accumulation ratio AUC0–24h” value (SD rats; male rats, medium dose 0.46 mmol/kg/d IV) was 1.49. For the same substance, the mortality or moribundity (SD rats; rats, any dose group, up to 1.39 mmol/kg/d) was “no mortality or morbidity; also recorded: No mortality or moribundity”, the “clinical observations (body weight, food consumption, temperature, ophthalmoscopy, hematology, coagulation, clinical chemistry, urinalysis)” value (SD rats; rats, any dose level) was “No MT218-related changes” and the pathological findings (SD rats; rats, low and medium repeated-dosing groups (0.15, 0.46 mmol/kg/d)) was “No such abnormality”. For the same substance, the pathological findings (SD rats; rats, single dose 1.39 mmol/kg) was “no MT218-related macroscopic and microscopic abnormality”, the “inhibition of MDR1 transporter activity” value (MDR1) was “no inhibition potential” and the “inhibition of MATE1 transporter activity” value (MATE1) was “no inhibition potential”. The “inhibition of MATE2K transporter activity” value (MATE2K) was “no inhibition potential”, the “duration of chelation stability” value (Gd; pH 5 (0.05 M acetate), 25°C) was “at least 30 days” and the “dissociation of MT218 in the presence of Zn(II) ions” value (Gd; pH 5, 37.5°C, 0.50 mM ZnCl2, at least 30 days) was “did not cause dissociation”. The “stability of MT218” value (Gd; pH 5, 37.5°C, acetate buffer) was “stable”, the “stability of MT218 in the presence of free chelating ligands” value (Gd; pH 5, 37.5°C, with 0.25 mM DOTA, DTPA, HP-DO3A or EDTA) was “Loss of MT218 was observed” and the “induction of mRNA expression of CYP3A4” value (CYP3A4) was “did not induce”. The “induction on enzyme activity of CYP3A4” value (CYP3A4) was “no induction”, the “remaining MT218” value [3] was 82.9% and the “average inhibition of the hERG currents” value (hERG; 30.69 μM) was 36.87% ± 6.93%. The “average inhibition of the hERG currents” value (hERG; 103.54 μM) was 52.19% ± 0.82%, the inhibition rate (OPRD1) was 11.08% and the “inhibition of OAT3 transporter activity” value (OAT3) was “no inhibition potential”. For the same substance, the “induction of mRNA expression of CYP2B6” value (CYP2B6) was “did not induce”, the “induction on enzyme activity of CYP2B6” value (CYP2B6) was “no induction” and the CNR ([4]; 0.02 mmol/kg IV) was 0.88 ± 0.06. The CNR ([4]; 0.04 mmol/kg IV) was 1.13 ± 0.38, the CNR ([5]; 0.02 mmol Gd/kg IV, 10 minutes postinjection) was 2.67 ± 1.05 and the CNR ([5]; 0.02 mmol Gd/kg IV, 30 minutes postinjection) was 1.97 ± 0.67. The CNR ([5]; 0.04 mmol Gd/kg IV, 10 minutes postinjection) was 5.94 ± 1.68, the CNR ([5]; 0.04 mmol Gd/kg IV, 30 minutes postinjection) was 4.92 ± 0.79 and the “remaining MT218” value [6] was 41.0%.
